Columns and labels:
[1] = system: NCI-H460; experiment: Cytotoxicity against human NCI-H460 cells pretreated for 24 hrs under hypoxic condition followed by compound washout measured after 72 hrs by MTT assay; type: functional, cell-based
Procedure, shortened: (§1)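 HT29 in McCoy's 5A, H460 in RPMI 1640, each with 10% FBS and 1% pen-strep, 37 °C, 5% CO2. Seeded and grown 24 h, then exposed for 24 h to serial dilutions (DMSO ≤0.1% final) in hypoxia (94% N2/5% CO2/1% O2 chamber) or air.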

[2] = system: HT-29; experiment: Selectivity ratio of IC50 for human HT-29 cells under normoxic condition to IC50 for human HT-29 cells under hypoxic condition
[3] = system: NCI-H460; experiment: Selectivity ratio of IC50 for human NCI-H460 cells under normoxic condition to IC50 for human NCI-H460 cells under hypoxic condition
[4] = system: HT-29; experiment: Cytotoxicity against human HT-29 cells pretreated for 24 hrs under hypoxic condition followed by compound washout measured after 72 hrs by MTT assay; type: functional, cell-based; procedure, shortened: as §1
[5] = Stability of the compound in phosphate buffered saline assessed as compound remaining at 5 uM after 48 hrs by HPLC method; type: physicochemical; conditions: read-out: Stability
Procedure, shortened: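 Compound held in 10 mM PBS pH 7.4 at 37 °C for 48 h; percent remaining measured.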

[6] = system: HT-29; experiment: Cytotoxicity against human HT-29 cells pretreated for 24 hrs under normoxic condition followed by compound washout measured after 72 hrs by MTT assay; type: cell-based; procedure, shortened: as §1
[7] = Stability of the compound in mouse liver microsomes assessed as compound remaining at 5 uM after 6 hrs in presence of NADPH by HPLC method; type: ADME, microsome; conditions: read-out: Stability
Procedure, shortened: (§2)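 Final mix: 5 µM compound, mouse liver microsomes 1 mg/mL, 5 mM MgCl2, ±1 mM NADPH, in 10 mM PBS pH 7.4 at 37 °C. Preincubated, then started by adding microsomes. Samples at 0–6 h quenched with cold methanol and centrifuged. Supernatant run on C18 HPLC (5–95% CH3CN/0.1% TFA, 373 nm); percent remaining at 6 h.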

[8] = Stability of the compound in mouse liver microsomes assessed as compound remaining at 5 uM after 6 hrs in absence of NADPH by HPLC method; type: ADME, microsome; conditions: read-out: Stability; procedure, shortened: as §2
[9] = system: NCI-H460; experiment: Cytotoxicity against human NCI-H460 cells pretreated for 24 hrs under normoxic condition followed by compound washout measured after 72 hrs by MTT assay; type: cell-based; procedure, shortened: as §1

| Compound | IC50 [1] [µM] | Ratio IC50 [2] | Ratio IC50 [3] | IC50 [4] [µM] | remaining at 48 h, 5 µM [5] [%] | IC50 [6] [µM] | remaining at 6 h, 5 µM [7] [%] | remaining at 6 h, 5 µM [8] [%] | IC50 [9] [µM] |
| --- | --- | --- | --- | --- | --- | --- | --- | --- | --- |
| CCc1c2c(nc3ccc(OC(=O)N(C)CCN(C)C(=O)OCc4cnc([N+](=O)[O-])n4C)cc13)-c1cc3c(c(=O)n1C2)COC(=O)[C@]3(O)CC | 7.56 | >1.32 | 1.09 | 75.9 | 99 | > 100 | 13 | 92 | 8.27 |
| Cn1c(COP(=O)(NCCBr)NCCBr)cnc1[N+](=O)[O-] [EVOFOSFAMIDE] | 9.08 | >2.02 | 5.61 | 49.5 | – | > 100 | – | – | 51 |
| CCc1c2c(nc3ccc(OCc4cnc([N+](=O)[O-])n4C)cc13)-c1cc3c(c(=O)n1C2)COC(=O)[C@]3(O)CC | 0.14 | 3.82 | 3.71 | 3.89 | 100 | 14.9 | 72 | 94 | 0.52 |
| CCc1c2c(nc3ccc(O)cc13)-c1cc3c(c(=O)n1C2)COC(=O)[C@]3(O)CC [7-ETHYL-10-HYDROXYCAMPTOTHECIN] | 0.06 | 0.74 | 0.83 | 3.71 | – | 2.74 | – | – | 0.05 |

Source: ChEMBL document CHEMBL4024709, “Synthesis and biological evaluation of hypoxia-activated prodrugs of SN-38” (Eur J Med Chem, 2017)
